Laboratory results published in ChEMBL document CHEMBL1811828, “LuxR dependent quorum sensing inhibition by N,N'-disubstituted imidazolium salts” (Bioorg Med Chem, 2011).
Activity calls are given as the source filed them. No cut-off for these calls is given here.

Experiments:
Format in all cases: functional
[1] = target: T1, Transcriptional activator protein LuxR (Aliivibrio fischeri, UniProt P12746); assay: Antagonist activity at Vibrio fischeri LuxR assessed as inhibition of 3-oxo-C6-HSL-induced quorum sensing activation mediated bioluminescence
T1 sequence (P12746 whole entry): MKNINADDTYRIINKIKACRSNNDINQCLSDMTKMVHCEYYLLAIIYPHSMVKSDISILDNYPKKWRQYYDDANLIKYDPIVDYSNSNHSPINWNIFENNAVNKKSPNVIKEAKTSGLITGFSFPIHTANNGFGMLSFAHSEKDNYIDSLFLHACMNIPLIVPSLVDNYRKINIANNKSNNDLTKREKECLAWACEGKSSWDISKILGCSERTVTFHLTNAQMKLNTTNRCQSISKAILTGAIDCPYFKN
Method in brief: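 Bioluminescence induced with 200 nM 3-oxo-C6-HSL, with test compounds added. IC50 is the concentration that halves the induced light intensity. Values are means of three experiments with standard deviation.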

[2] = target: T2, Transcriptional activator protein LuxR (Aliivibrio fischeri) (UniProt P12746); assay: Agonist activity at Vibrio fischeri LuxR assessed as activation of quorum sensing activation mediated bioluminescence
T2 sequence (whole entry): T1 sequence (P12746 whole entry)

Aliivibrio fischeri = assay: Antimicrobial activity against Vibrio fischeri incubated overnight at 37 degC by disc diffusion assay
Method in brief: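 Disk diffusion susceptibility assay following CLSI guidelines, with a kanamycin control disk. Compounds were tested at 20 μM, 200 μM, 2 mM and 20 mM. Inhibition zones were measured after overnight incubation at 37 °C, and the MIC was taken from these tested levels.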

CCCCCCCCCCn1cc[n+](C(c2ccc(Cl)cc2Cl)c2ccc(Cl)cc2Cl)c1
IC50 ([1]; read-out: IC50): 4.9 µM
Activity [2]: inactive

CCCCCCCCCCCCCCn1cc[n+](C(c2ccc(Cl)cc2)c2ccc(Cl)cc2)c1
IC50 ([1]; read-out: IC50): 75 µM
Activity [2]: inactive

CCCCCCCCCCCCCCn1cc[n+](C2c3ccccc3-c3ccccc32)c1
IC50 ([1]; read-out: IC50): 2.7 µM
Activity [2]: inactive

CCCCCCCCCCCCCCCCn1cc[n+](C2c3ccccc3-c3ccccc32)c1
IC50 ([1]; read-out: IC50): 14.7 µM
Activity [2]: inactive

CCCCCCCCCCCCCCCCn1cc[n+](C2CCCC2)c1
IC50 ([1]; read-out: IC50): 5.3 µM
Activity [2]: inactive

CCCCCCCCCCCCCCCCCCn1cc[n+](C(c2ccc(Cl)cc2)c2ccc(Cl)cc2)c1.[Br-]
IC50 [1]: Not Active
Activity [2]: inactive

CCCCCCCCCCn1cc[n+](C(c2ccc(Cl)cc2)c2ccc(Cl)cc2)c1
IC50 ([1]; read-out: IC50): 5.8 µM
Activity [2]: inactive

CCCCCCCCn1cc[n+](C(c2ccc(Cl)cc2)c2ccc(Cl)cc2)c1
IC50 ([1]; read-out: IC50): 9.8 µM
Activity [2]: inactive

CCCCCCCCn1cc[n+](C2c3ccccc3-c3ccccc32)c1
IC50 ([1]; read-out: IC50): 35 µM
Activity [2]: inactive

CCCCCCCCCCCCCCCCn1cc[n+](C(c2ccccc2)c2ccccc2)c1
IC50 ([1]; read-out: IC50): 7.3 µM
Activity [2]: inactive

CCCCCCn1cc[n+](C(c2ccc(Cl)cc2)c2ccc(Cl)cc2)c1
IC50 ([1]; read-out: IC50): 63 µM
Activity [2]: inactive

CCCCCCCCCCCCCCCCCCn1cc[n+](C2CCCC2)c1
IC50 ([1]; read-out: IC50): 86 µM
Activity [2]: inactive

CCCCCCn1cc[n+](C(c2ccccc2)c2ccccc2)c1
IC50 ([1]; read-out: IC50): 153 µM
Activity [2]: inactive

CCCCCCn1cc[n+](C(c2ccc(Cl)cc2Cl)c2ccc(Cl)cc2Cl)c1
IC50 ([1]; read-out: IC50): 52 µM
Activity [2]: inactive

CCCCCCCCCCn1cc[n+](C(c2ccccc2)c2ccccc2)c1
IC50 ([1]; read-out: IC50): 18 µM
Activity [2]: inactive

CCCCCCCCn1cc[n+](C(c2ccc(Cl)cc2Cl)c2ccc(Cl)cc2Cl)c1
IC50 ([1]; read-out: IC50): 8.9 µM
Activity [2]: inactive

CCCCCCCCCCCCn1cc[n+](C(c2ccccc2)c2ccccc2)c1
IC50 ([1]; read-out: IC50): 6.1 µM
Activity [2]: inactive
MIC (Aliivibrio fischeri): 200 µM

CCCCCCCCCCn1cc[n+](C2c3ccccc3-c3ccccc32)c1
IC50 ([1]; read-out: IC50): 4 µM
Activity [2]: inactive

CCCCCCCCCCCCn1cc[n+](C(c2ccc(Cl)cc2Cl)c2ccc(Cl)cc2Cl)c1
IC50 ([1]; read-out: IC50): 6.5 µM
Activity [2]: inactive

CCCCn1cc[n+](C(c2ccccc2)c2ccccc2)c1.[Br-]
IC50 [1]: Not Active
Activity [2]: inactive

CCCCCCCCCCCCCCn1cc[n+](C(c2ccc(Cl)cc2Cl)c2ccc(Cl)cc2Cl)c1.[Br-]
IC50 [1]: Not Active
Activity [2]: inactive

CCCCCCCCn1cc[n+](C2CCCC2)c1
IC50 ([1]; read-out: IC50): 68 µM
Activity [2]: inactive

CCCCCCCCCCCCn1cc[n+](C2c3ccccc3-c3ccccc32)c1
IC50 ([1]; read-out: IC50): 1.4 µM
Activity [2]: inactive
MIC (Aliivibrio fischeri): 200 µM

CCCCCCCCCCCCCCn1cc[n+](C(c2ccccc2)c2ccccc2)c1
IC50 ([1]; read-out: IC50): 5.2 µM
Activity [2]: inactive

CCCCCCCCCCCCCCn1cc[n+](C2CCCC2)c1
IC50 ([1]; read-out: IC50): 3.4 µM
Activity [2]: inactive
MIC (Aliivibrio fischeri): 200 µM

CCCCCCCCCCn1cc[n+](C2CCCC2)c1
IC50 ([1]; read-out: IC50): 33 µM
Activity [2]: inactive

CCCCCCCCCCCCCCCCCCn1cc[n+](C(c2ccc(Cl)cc2Cl)c2ccc(Cl)cc2Cl)c1.[Br-]
IC50 [1]: Not Active
Activity [2]: inactive

CCCCCCCCCCCCn1cc[n+](C2CCCC2)c1
IC50 ([1]; read-out: IC50): 11 µM
Activity [2]: inactive

CCCCCCCCn1cc[n+](C(c2ccccc2)c2ccccc2)c1
IC50 ([1]; read-out: IC50): 76 µM
Activity [2]: inactive

CCCCCCCCCCCCn1cc[n+](C(c2ccc(Cl)cc2)c2ccc(Cl)cc2)c1
IC50 ([1]; read-out: IC50): 6.2 µM
Activity [2]: inactive
